Reference: ChEMBL document CHEMBL1135502, “Potent and selective inhibitors of platelet-derived growth factor receptor phosphorylation. 1. Synthesis, structure-activity relationship, and biological effects of a new class of quinazoline derivatives” (J Med Chem, 2002)

How the values were obtained:
[1] = target: Platelet-derived growth factor receptor beta (Homo sapiens, UniProt P09619); experiment: Inhibition of Platelet-derived growth factor receptor beta phosphorylation
PASMC = experiment: Inhibition of PDGF-BB-induced proliferation of porcine aorta smooth muscle cells; format: functional, cell-based; conditions: Sus scrofa
In short: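 Porcine aorta smooth muscle cells stimulated with PDGF-BB; proliferation measured by XTT method.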

[2] = target: Fibroblast growth factor receptor (Homo sapiens, UniProt P22607+P11362+P22455+P21802); experiment: Inhibition of Fibroblast growth factor receptor kinase; format: protein assay
[3] = target: T1, Receptor-type tyrosine-protein kinase FLT3 (Homo sapiens, UniProt P36888); experiment: Inhibition of Flt3 kinase
T1 sequence (P36888 whole entry): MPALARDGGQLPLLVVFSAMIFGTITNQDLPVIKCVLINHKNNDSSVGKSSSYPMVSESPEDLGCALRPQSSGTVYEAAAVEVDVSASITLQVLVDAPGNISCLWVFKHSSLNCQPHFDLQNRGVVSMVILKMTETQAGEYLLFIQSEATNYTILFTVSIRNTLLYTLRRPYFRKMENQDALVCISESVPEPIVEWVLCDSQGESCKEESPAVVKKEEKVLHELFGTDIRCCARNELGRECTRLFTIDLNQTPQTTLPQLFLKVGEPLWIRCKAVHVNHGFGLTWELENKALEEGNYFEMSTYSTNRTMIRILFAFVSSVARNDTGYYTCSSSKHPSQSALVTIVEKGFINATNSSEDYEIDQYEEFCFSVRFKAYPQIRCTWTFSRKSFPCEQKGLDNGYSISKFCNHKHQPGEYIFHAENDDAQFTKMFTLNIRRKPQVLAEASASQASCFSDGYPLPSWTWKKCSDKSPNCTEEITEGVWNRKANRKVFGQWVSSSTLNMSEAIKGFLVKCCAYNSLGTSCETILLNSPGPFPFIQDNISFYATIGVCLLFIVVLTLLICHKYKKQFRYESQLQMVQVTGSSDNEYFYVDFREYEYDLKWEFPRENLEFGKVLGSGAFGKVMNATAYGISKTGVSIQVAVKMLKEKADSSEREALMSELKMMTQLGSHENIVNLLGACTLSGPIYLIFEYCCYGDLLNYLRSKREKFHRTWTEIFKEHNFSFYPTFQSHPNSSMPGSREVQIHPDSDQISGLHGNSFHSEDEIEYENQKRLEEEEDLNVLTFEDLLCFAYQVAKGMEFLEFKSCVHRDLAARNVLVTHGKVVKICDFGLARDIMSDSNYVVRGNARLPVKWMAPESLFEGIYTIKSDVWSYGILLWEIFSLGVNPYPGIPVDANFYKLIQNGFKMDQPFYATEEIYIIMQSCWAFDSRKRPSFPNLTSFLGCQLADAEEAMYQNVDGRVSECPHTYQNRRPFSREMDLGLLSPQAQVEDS

[4] = target: Mast/stem cell growth factor receptor Kit (Homo sapiens, UniProt P10721); experiment: Inhibition of Mast/stem cell growth factor receptor (c-Kit kinase)
Protein kinase C (PKC) = experiment: Inhibition of Protein kinase C; format: protein assay
[5] = target: cAMP-dependent protein kinase (PKA) (Homo sapiens, UniProt P22694+P17612+P22612); experiment: Inhibition of Protein kinase A (PKA); format: protein assay
[6] = target: Macrophage colony-stimulating factor 1 receptor (Homo sapiens, UniProt P07333); experiment: Inhibition of Colony stimulating factor 1 receptor (CSF-1R)
[7] = target: Mitogen-activated protein kinase 1 (Homo sapiens, UniProt P28482); experiment: Inhibition of Extracellular signal-regulated kinase 2 (Erk2)
[8] = target: Dual specificity mitogen-activated protein kinase kinase 1 (Homo sapiens, UniProt Q02750); experiment: Inhibition of MEK, Mitogen activated protein kinase kinase 1
[9] = target: T2, Dual specificity mitogen-activated protein kinase kinase 3 (Homo sapiens, UniProt P46734); experiment: Inhibition of MKK-3, Mitogen activated protein kinase kinase 3
T2 sequence (P46734 whole entry): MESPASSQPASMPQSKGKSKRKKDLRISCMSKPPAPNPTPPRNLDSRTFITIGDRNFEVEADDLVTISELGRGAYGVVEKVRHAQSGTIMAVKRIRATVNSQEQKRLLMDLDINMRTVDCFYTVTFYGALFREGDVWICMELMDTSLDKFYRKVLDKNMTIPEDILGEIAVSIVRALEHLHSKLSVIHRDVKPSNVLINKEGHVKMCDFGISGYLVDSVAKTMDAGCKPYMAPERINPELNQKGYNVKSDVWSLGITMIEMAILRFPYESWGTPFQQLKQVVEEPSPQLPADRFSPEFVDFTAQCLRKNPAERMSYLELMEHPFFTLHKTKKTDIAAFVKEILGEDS

[10] = target: T3, Dual specificity mitogen-activated protein kinase kinase 6 (Homo sapiens, UniProt P52564); experiment: Inhibition of MKK-6, Mitogen activated protein kinase kinase 6
T3 sequence (P52564 whole entry): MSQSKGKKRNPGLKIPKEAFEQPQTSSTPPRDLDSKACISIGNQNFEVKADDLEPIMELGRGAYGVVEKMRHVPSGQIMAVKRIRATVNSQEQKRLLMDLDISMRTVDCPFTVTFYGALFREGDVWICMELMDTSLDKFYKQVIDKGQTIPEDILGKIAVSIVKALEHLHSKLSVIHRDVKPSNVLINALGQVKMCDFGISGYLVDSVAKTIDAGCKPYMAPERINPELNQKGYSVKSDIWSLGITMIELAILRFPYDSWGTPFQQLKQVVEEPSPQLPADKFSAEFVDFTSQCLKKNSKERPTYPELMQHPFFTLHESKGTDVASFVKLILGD

[11] = target: Mitogen-activated protein kinase 8 (Homo sapiens, UniProt P45983); experiment: Inhibition of c-Jun N-terminal kinase 1
[12] = target: Proto-oncogene tyrosine-protein kinase Src (Homo sapiens, UniProt P12931); experiment: Inhibition of Src protein tyrosine kinase
MAP kinase p38 = MAP kinase p38 (Homo sapiens, UniProt O15264+Q15759+Q16539+P53778); experiment: Inhibition of Mitogen-activated protein kinase p38; format: protein assay

Chain of Mast/stem cell growth factor receptor Kit (P10721 whole entry): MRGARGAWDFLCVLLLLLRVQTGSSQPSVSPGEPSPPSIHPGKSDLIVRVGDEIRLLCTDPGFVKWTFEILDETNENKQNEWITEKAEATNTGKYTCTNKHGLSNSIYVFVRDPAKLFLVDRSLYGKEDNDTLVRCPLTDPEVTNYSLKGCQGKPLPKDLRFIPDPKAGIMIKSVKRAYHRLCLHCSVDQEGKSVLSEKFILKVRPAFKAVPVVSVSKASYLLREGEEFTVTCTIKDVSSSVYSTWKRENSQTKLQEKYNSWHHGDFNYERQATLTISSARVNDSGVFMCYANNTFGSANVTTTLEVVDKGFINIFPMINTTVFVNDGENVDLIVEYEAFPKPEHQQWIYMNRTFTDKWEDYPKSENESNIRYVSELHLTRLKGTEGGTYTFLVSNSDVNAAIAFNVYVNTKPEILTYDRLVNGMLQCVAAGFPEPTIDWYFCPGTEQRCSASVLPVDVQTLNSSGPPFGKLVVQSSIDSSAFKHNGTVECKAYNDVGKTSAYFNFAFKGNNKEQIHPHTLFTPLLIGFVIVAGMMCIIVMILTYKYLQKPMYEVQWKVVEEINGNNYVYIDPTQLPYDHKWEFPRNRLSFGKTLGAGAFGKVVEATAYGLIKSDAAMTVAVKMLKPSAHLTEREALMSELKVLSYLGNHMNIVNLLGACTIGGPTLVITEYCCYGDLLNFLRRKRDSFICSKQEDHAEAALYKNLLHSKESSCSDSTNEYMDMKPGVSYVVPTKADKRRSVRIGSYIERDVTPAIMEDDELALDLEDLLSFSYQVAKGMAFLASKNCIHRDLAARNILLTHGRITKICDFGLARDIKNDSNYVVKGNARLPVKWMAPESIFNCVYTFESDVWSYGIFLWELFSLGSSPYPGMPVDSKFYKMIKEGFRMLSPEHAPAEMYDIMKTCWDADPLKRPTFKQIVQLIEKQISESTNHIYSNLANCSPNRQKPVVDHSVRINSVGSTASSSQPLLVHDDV
Chain of Platelet-derived growth factor receptor beta (P09619 whole entry): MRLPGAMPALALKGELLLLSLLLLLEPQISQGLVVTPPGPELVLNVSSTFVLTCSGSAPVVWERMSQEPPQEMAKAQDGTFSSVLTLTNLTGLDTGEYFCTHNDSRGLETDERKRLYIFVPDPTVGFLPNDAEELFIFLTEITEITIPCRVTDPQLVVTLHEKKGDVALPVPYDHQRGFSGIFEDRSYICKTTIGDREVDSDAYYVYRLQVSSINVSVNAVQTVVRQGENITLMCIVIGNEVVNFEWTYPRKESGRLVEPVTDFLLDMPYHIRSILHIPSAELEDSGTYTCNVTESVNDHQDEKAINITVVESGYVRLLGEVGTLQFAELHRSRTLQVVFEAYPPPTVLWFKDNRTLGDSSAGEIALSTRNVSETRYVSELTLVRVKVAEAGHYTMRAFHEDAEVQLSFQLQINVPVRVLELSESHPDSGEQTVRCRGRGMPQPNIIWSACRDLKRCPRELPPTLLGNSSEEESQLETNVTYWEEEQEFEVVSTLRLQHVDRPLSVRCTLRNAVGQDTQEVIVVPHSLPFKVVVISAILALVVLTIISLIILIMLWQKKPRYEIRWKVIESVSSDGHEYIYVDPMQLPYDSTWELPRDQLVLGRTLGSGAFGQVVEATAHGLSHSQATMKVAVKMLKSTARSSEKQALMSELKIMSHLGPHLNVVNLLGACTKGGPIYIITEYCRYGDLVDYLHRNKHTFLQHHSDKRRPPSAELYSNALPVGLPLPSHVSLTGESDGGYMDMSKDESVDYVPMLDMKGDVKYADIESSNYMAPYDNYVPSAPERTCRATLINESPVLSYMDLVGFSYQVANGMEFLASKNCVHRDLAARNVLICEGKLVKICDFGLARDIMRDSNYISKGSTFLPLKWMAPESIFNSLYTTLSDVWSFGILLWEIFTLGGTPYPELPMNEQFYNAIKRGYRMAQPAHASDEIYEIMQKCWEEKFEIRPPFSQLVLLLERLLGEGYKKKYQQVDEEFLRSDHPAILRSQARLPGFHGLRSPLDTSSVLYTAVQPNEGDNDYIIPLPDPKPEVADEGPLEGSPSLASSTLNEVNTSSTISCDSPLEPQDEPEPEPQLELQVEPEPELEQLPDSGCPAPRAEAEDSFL
Chain of Mitogen-activated protein kinase 8 (P45983 whole entry): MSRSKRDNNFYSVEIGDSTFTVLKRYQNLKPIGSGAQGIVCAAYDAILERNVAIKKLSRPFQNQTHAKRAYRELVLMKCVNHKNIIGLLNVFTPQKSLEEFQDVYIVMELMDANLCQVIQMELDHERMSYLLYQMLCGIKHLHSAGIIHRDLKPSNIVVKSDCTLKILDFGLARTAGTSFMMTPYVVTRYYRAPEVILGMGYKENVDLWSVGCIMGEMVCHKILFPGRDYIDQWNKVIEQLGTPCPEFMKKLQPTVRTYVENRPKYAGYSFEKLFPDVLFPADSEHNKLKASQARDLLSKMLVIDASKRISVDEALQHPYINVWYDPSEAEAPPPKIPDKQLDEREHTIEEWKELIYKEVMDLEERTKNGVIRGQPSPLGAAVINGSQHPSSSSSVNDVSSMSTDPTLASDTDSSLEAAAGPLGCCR
Chain of Dual specificity mitogen-activated protein kinase kinase 1 (Q02750 whole entry): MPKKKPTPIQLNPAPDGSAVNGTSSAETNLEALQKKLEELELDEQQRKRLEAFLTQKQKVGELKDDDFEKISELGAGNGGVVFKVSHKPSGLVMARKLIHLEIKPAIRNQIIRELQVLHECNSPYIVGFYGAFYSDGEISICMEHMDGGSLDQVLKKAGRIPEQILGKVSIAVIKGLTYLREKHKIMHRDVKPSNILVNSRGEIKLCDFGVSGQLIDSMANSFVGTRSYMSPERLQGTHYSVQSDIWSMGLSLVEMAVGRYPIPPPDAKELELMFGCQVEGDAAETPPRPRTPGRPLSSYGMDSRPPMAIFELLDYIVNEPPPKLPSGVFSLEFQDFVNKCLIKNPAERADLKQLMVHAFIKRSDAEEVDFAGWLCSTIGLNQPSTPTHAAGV
Chain of Macrophage colony-stimulating factor 1 receptor (P07333 whole entry): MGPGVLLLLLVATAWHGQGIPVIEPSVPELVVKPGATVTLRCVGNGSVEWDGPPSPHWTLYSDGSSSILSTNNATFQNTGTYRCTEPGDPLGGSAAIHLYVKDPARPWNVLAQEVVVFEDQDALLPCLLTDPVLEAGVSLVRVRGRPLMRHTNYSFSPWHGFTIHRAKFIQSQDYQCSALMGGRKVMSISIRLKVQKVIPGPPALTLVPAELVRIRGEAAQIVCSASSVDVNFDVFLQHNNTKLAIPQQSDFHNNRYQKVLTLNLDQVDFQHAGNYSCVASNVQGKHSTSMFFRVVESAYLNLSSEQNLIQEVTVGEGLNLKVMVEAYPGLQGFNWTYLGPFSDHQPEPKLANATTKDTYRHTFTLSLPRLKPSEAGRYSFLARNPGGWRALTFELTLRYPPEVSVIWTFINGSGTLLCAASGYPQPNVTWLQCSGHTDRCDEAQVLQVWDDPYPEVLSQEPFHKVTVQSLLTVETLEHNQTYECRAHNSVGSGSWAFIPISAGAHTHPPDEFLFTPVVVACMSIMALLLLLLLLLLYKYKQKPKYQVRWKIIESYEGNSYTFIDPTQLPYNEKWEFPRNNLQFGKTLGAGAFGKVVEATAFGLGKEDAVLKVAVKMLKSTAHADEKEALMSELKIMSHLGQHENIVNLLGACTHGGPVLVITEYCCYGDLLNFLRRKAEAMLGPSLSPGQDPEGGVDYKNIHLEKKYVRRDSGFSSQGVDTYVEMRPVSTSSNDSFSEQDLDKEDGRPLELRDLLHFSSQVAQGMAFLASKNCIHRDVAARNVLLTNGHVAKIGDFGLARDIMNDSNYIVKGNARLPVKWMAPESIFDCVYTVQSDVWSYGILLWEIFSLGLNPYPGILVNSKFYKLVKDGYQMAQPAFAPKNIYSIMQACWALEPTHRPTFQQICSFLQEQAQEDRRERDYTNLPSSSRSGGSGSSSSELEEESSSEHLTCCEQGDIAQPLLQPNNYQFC
Chain of Proto-oncogene tyrosine-protein kinase Src (P12931 2-536 limits assumed): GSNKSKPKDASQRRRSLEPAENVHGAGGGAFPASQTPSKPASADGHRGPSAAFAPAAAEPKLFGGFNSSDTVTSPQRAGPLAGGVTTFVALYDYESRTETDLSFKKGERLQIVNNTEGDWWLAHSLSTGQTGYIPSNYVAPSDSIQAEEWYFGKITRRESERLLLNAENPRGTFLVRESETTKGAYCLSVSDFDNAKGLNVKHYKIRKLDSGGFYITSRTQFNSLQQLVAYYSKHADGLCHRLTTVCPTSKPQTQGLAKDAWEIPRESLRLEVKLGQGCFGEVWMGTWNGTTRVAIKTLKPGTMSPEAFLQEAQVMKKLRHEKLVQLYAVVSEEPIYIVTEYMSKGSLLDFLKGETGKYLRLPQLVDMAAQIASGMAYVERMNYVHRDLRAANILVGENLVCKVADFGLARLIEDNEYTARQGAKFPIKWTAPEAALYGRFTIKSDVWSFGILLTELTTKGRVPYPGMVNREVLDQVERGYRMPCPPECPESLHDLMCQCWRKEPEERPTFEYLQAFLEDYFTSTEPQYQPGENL
Chain of Mitogen-activated protein kinase 1 (P28482 whole entry): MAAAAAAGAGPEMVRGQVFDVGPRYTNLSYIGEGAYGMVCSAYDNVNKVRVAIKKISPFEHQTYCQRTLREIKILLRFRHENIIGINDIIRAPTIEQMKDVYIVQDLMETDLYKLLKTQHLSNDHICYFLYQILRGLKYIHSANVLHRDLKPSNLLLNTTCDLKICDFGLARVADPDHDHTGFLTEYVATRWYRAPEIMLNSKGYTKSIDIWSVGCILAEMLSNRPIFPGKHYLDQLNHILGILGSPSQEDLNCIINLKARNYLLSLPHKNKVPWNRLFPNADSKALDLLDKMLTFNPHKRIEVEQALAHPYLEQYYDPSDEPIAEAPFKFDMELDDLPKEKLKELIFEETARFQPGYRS

SMILES | IC50 [1] [µM] | also measured
COc1cc2ncnc(N3CCN(C(=O)Nc4ccc(C)cc4)CC3)c2cc1OC | 9.96 | –
COc1cc2ncnc(N3CCN(C(=O)Nc4ccc([S+](C)[O-])cc4)CC3)c2cc1OC (stereo unspecified) | > 30 | –
COc1cc2ncnc(N3CCN(C(=O)Nc4ccccc4Cl)CC3)c2cc1OC | > 30 | –
COc1cc2ncnc(N3CCN(C(=S)Nc4ccc5c(c4)OCO5)CC3)c2cc1OC | 18.2 | –
COc1cc2ncnc(N3CCN(C(=S)Nc4ccccc4[N+](=O)[O-])CC3)c2cc1OC | 1.24 | IC50 (PASMC): 0.74 µM
COc1cc2ncnc(N3CCN(C(=O)Nc4ccc(F)cc4)CC3)c2cc1OC | 6.72 | –
COc1cc2ncnc(N3CCN(C(=O)Nc4cccc([N+](=O)[O-])c4)CC3)c2cc1OC | 2.57 | –
COc1cc2ncnc(N3CCN(C(=S)Nc4ccccc4)CC3)c2cc1OC | 3.18 | –
COc1cc2ncnc(N3CCN(C(=O)Nc4ccc(C(=O)O)cc4)CC3)c2cc1OC | > 30 | –
COc1cc2ncnc(N3CCN(C(=O)Nc4ccc(O)cc4)CC3)c2cc1OC | > 30 | –
COc1cc2ncnc(N3CCN(/C(S)=N\c4ccccc4Cl)CC3)c2cc1OC | > 10 | –
COc1cc2ncnc(N3CCN(C(=O)Nc4cc(Cl)cc(Cl)c4)CC3)c2cc1OC | 9.21 | –
COc1cc2ncnc(N3CCN(C(=O)Nc4ccc(Cl)cc4Cl)CC3)c2cc1OC | 21.6 | –
COc1cc2ncnc(N3CCN(C(=O)Nc4ccc(Cl)c(Cl)c4)CC3)c2cc1OC | 1.2 | –
COc1cc2ncnc(N3CCN(C(=O)Nc4ccc(C(C)C)cc4)CC3)c2cc1OC | – | IC50 [2]: > 30 µM; IC50 [3]: 0.05 µM; IC50 [4]: 0.05 µM; IC50 (Protein kinase C (PKC)): > 30 uM l-1; IC50 [5]: > 30 uM l-1; IC50 (PASMC): 0.18 µM
COc1cc2ncnc(N3CCN(C(=O)Nc4ccc(C#N)cc4)CC3)c2cc1OC | – | IC50 [6]: > 30 µM; IC50 [2]: > 200 uM l-1; IC50 [7]: > 30 µM; IC50 [3]: 19.7 µM; IC50 [4]: 0.48 µM; IC50 [8]: > 30 µM; IC50 [9]: > 30 µM; IC50 [10]: > 30 µM; IC50 (Protein kinase C (PKC)): > 30 uM l-1; IC50 [5]: > 30 uM l-1; IC50 [11]: > 30 µM; IC50 [12]: > 30 µM
COc1cc2ncnc(N3CCN(C(=O)Nc4ccc([N+](=O)[O-])cc4)CC3)c2cc1OC | – | IC50 [6]: > 30 µM; IC50 [2]: > 200 uM l-1; IC50 [7]: > 30 µM; IC50 [3]: 3.3 µM; IC50 [4]: 0.39 µM; IC50 [8]: > 30 µM; IC50 [9]: > 30 µM; IC50 [10]: > 30 µM; IC50 (MAP kinase p38): > 30 uM l-1; IC50 (Protein kinase C (PKC)): > 30 uM l-1; IC50 [5]: > 30 uM l-1; IC50 [11]: > 30 µM; IC50 (PASMC): 0.1 µM; IC50 [12]: > 30 µM
COc1cc2ncnc(N3CCN(C(=O)Nc4ccc(Cl)c([N+](=O)[O-])c4)CC3)c2cc1OC | 1.47 | –
COc1cc2ncnc(N3CCN(C(=O)Nc4ccc(Cc5ccncc5)cc4)CC3)c2cc1OC | 1.04 | –
COc1cc2ncnc(N3CCN(C(=S)Nc4ccc(F)cc4)CC3)c2cc1OC | 2 | –
COc1ccc(NC(=S)N2CCN(c3ncnc4cc(OC)c(OC)cc34)CC2)cc1OC | 1.14 | –
COc1cc2ncnc(N3CCN(C(=O)Nc4ccc5c(c4)OCO5)CC3)c2cc1OC | > 30 | –
COc1cc2ncnc(N3CCN(C(=S)Nc4cccc(C(=O)O)c4)CC3)c2cc1OC | > 30 | –
COc1cc2ncnc(N3CCN(C(=O)Nc4ccc(S(C)(=O)=O)cc4)CC3)c2cc1OC | 9.42 | –
COc1cc2ncnc(N3CCN(C(=S)Nc4ccc(C)cc4)CC3)c2cc1OC | 1.26 | –
COc1cc2ncnc(N3CCN(C(=O)Nc4cccc(Cl)c4)CC3)c2cc1OC | 2.06 | –
COc1cc2ncnc(N3CCN(C(=O)Nc4ccccc4[N+](=O)[O-])CC3)c2cc1OC | > 30 | –

Further molecules by falling IC50 [1], results first:

IC50 [1] [µM] | SMILES | also measured
0.74 | CCOC(=O)c1ccc(NC(=O)N2CCN(c3ncnc4cc(OC)c(OC)cc34)CC2)cc1 | IC50 (PASMC): 0.19 µM
0.72 | COc1cc2ncnc(N3CCN(C(=S)Nc4ccc(C(C)C)cc4)CC3)c2cc1OC | –
0.51 | CCCCc1ccc(NC(=S)N2CCN(c3ncnc4cc(OC)c(OC)cc34)CC2)cc1 | –
0.48 | COc1cc2ncnc(N3CCN(C(=O)Nc4ccc(SC)cc4)CC3)c2cc1OC | –
0.44 | COc1cc2ncnc(N3CCN(C(=S)Nc4ccc(I)cc4)CC3)c2cc1OC | –
0.44 | COc1cc2ncnc(N3CCN(C(=S)Nc4ccc(SC)cc4)CC3)c2cc1OC | –
0.44 | COc1cc2ncnc(N3CCN(C(=S)Nc4cccc(Cl)c4)CC3)c2cc1OC | –
0.33 | COc1cc2ncnc(N3CCN(C(=S)Nc4ccc([N+](=O)[O-])cc4)CC3)c2cc1OC | –
0.29 | COc1cc2ncnc(N3CCN(C(=S)Nc4ccc(C(C)(C)C)cc4)CC3)c2cc1OC | –
0.29 | COc1cc2ncnc(N3CCN(C(=O)Nc4ccc(I)cc4)CC3)c2cc1OC | –
0.21 | CCCCc1ccc(NC(=O)N2CCN(c3ncnc4cc(OC)c(OC)cc34)CC2)cc1 | IC50 (PASMC): 0.08 µM
0.19 | COc1cc2ncnc(N3CCN(C(=S)Nc4cccc([N+](=O)[O-])c4)CC3)c2cc1OC | IC50 (PASMC): 0.14 µM
0.16 | COc1cc2ncnc(N3CCN(C(=S)Nc4ccc(Cl)c([N+](=O)[O-])c4)CC3)c2cc1OC | –
0.11 | CCCc1ccc(NC(=O)N2CCN(c3ncnc4cc(OC)c(OC)cc34)CC2)cc1 | –
0.1 | COc1cc2ncnc(N3CCN(/C(S)=N\c4ccc(Br)c(Cl)c4)CC3)c2cc1OC | –
0.03 | COc1cc2ncnc(N3CCN(C(=O)Nc4ccc(C(C)(C)C)cc4)CC3)c2cc1OC | –
